Measured values taken from ChEMBL document CHEMBL1143930, “S-Euglobals: biomimetic synthesis, antileishmanial, antimalarial, and antimicrobial activities” (Bioorg Med Chem, 2008).
Values after ≈ are worked out from the molar mass of the structure shown. Active and inactive are the calls of the source. No cut-off for these calls is given here.

What was measured:
[1] = test system: Plasmodium falciparum; test: Antimalarial activity against chloroquine-resistant Plasmodium falciparum W2 by LDH release; type: functional, organism-based
In short: (§1)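 Infected red cells (W2 or D6), 2% parasitemia, 2% hematocrit, in RPMI 1640 with 10% human serum and 60 µg/mL amikacin, exposed to serial sample dilutions. Incubated 72 h at 37 C under 90% N2/5% O2/5% CO2. Parasite LDH measured with Malstat reagent (30 min, room temperature), then NBT/PES 1 h in dark, stopped with 5% acetic acid, read at 650 nm. IC50 from dose-response curves.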

[2] = test system: BT-549; test: Cytotoxicity against human BT549 cells by neutral red assay; type: functional, cell-based
In short: (§2)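 Cells were seeded at 25,000 per well and incubated 24 h. Test samples were added at a range of concentrations, followed by a further 48 h incubation. Viable cells were quantified by Neutral Red uptake, and IC50 was read from dose curves of percent growth versus concentration.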

[3] = test system: SK-OV-3; test: Cytotoxicity against human SK-OV3 cells by neutral red assay up to 25 ug/mL; type: functional, cell-based; in short: as §2
[4] = test system: Cryptococcus neoformans; test: Antifungal activity against Cryptococcus neoformans; type: functional, organism-based
In short: (§3)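 Modified NCCLS broth microdilution. Samples in DMSO were serially diluted in 0.9% saline and tested in duplicate. Inocula were matched to the 0.5 McFarland standard by absorbance at 630 nm, then diluted in broth. Growth, solvent and media controls were included. Plates were read at 630 nm before and after incubation, and IC50 was taken from percent growth versus concentration.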

[5] = test system: Plasmodium falciparum; test: Antimalarial activity against chloroquine-sensitive Plasmodium falciparum D6 by LDH release assay; type: functional, organism-based; in short: as §1
[6] = test system: Vero; test: Cytotoxicity against african green monkey Vero cells by neutral red assay up to 25 ug/mL; type: cell-based; conditions: chlorocebus sabaeus; in short: as §2
[7] = Cytotoxicity against pig LLC-PK11 cells by neutral red assay up to 25 ug/mL; type: cell-based, Sus scrofa; in short: as §2
[8] = test system: KB; test: Cytotoxicity against human KB cells by neutral red assay up to 25 ug/mL; type: functional, cell-based; in short: as §2
[9] = test system: Aspergillus fumigatus; test: Antifungal activity against Aspergillus fumigatus; type: functional, organism-based; in short: as §3
[10] = test system: Candida albicans; test: Antifungal activity against Candida albicans; type: functional, organism-based; in short: as §3
[11] = test system: Leishmania donovani; test: Antileishmanial activity against Leishmania donovani promastigotes after 48 hrs by Alamar blue assay; type: functional, organism-based
In short: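 L. donovani promastigotes were grown in RPMI 1640 with 10% fetal calf serum at 26 C. A 3-day-old culture was diluted to 5 × 10^5 promastigotes/mL, and drug dilutions were made directly in the cell suspension. After 48 h at 26 C, growth was read by Alamar Blue fluorescence (ex 544/em 590 nm). IC50 and IC90 came from percent growth versus concentration curves.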

[12] = test system: SK-MEL; test: Cytotoxicity against human SKMEL cells by neutral red assay up to 25 ug/mL; type: functional, cell-based; in short: as §2
[13] = Selectivity index, ratio of IC50 for african green monkey (Cercopithecus aethiops) Vero cells to IC50 for Plasmodium falciparum W2; type: functional
In short: (§4)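 The index is IC50 in Vero cells (Neutral Red, 48 h exposure) divided by IC50 against P. falciparum D6 or W2. For the parasite assay, infected erythrocytes at 2% parasitemia and 2% hematocrit in RPMI 1640 with 10% human serum were incubated 72 h at 37 C under 90% N2, 5% O2, 5% CO2. Parasite LDH was measured with Malstat plus NBT/PES at 650 nm.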

[14] = Selectivity index, ratio of IC50 for african green monkey (Cercopithecus aethiops) Vero cells to IC50 for Plasmodium falciparum D6; type: functional; in short: as §4
[15] = test system: SK-MEL; test: Cytotoxicity against human SKMEL cells by neutral red assay; type: functional, cell-based; in short: as §2
[16] = test system: BT-549; test: Cytotoxicity against human BT549 cells by neutral red assay up to 25 ug/mL; type: functional, cell-based; in short: as §2
[17] = test system: SK-OV-3; test: Cytotoxicity against human SK-OV3 cells by neutral red assay; type: functional, cell-based; in short: as §2
[18] = test system: Vero; test: Cytotoxicity against african green monkey Vero cells by neutral red assay; type: cell-based; conditions: chlorocebus sabaeus; in short: as §2
[19] = Cytotoxicity against pig LLC-PK11 cells by neutral red assay; type: cell-based; conditions: Sus scrofa; in short: as §2

## CC(C)C[C@H]1C[C@]2(CC[C@@H]3C[C@H]2C3(C)C)Oc2c(C=O)c(O)c(C=O)c(O)c21 [ROBUSTADIAL B]
[1]
  IC50: 4.76 µg/mL (≈ 12.3 µM)
[2]
  IC50: 25 µg/mL (≈ 64.7 µM)
[3]
  Activity: inactive
[4]
  Activity: inactive
[5]
  IC50: 4.5 µg/mL (≈ 11.6 µM)
[6]
  Activity: Not Active
[7]
  Activity: Not Active
[8]
  Activity: inactive
[9]
  Activity: inactive
[10]
  Activity: inactive
[11]
  IC50: 16 µg/mL (≈ 41.4 µM)
  IC90: 16 µg/mL (≈ 41.4 µM)
[12]
  Activity: inactive
[13]
  Selectivity index: >5.3
[14]
  Selectivity index: >5.6

## CC(C)CC(=O)c1c(O)c(C=O)c(O)c2c1O[C@@]1(C)[C@H](CC[C@H]3[C@@H]1C3(C)C)C2
[1]
  IC50: 2.7 µg/mL (≈ 6.99 µM)
[3]
  Activity: inactive
[4]
  Activity: inactive
[5]
  IC50: 3.4 µg/mL (≈ 8.8 µM)
[6]
  Activity: Not Active
[7]
  Activity: Not Active
[8]
  Activity: inactive
[15]
  IC50: 25 µg/mL (≈ 64.7 µM)
[9]
  Activity: inactive
[10]
  Activity: inactive
[11]
  IC50: 5.5 µg/mL (≈ 14.2 µM)
  IC90: 28 µg/mL (≈ 72.4 µM)
[13]
  Selectivity index: >9.3
[16]
  Activity: inactive
[14]
  Selectivity index: >7.4

## CC(C)C[C@@H]1C[C@@]2(CC[C@@H]3C[C@H]2C3(C)C)Oc2c(C=O)c(O)c(C=O)c(O)c21 [ROBUSTADIAL A]
[1]
  IC50: 2.8 µg/mL (≈ 7.24 µM)
[2]
  IC50: 19 µg/mL (≈ 49.2 µM)
[4]
  Activity: inactive
[5]
  IC50: 4.76 µg/mL (≈ 12.3 µM)
[17]
  IC50: > 25 µg/mL
[18]
  IC50: 19 µg/mL (≈ 49.2 µM)
[8]
  Activity: inactive
[15]
  IC50: > 25 µg/mL
[9]
  Activity: inactive
[10]
  Activity: inactive
[19]
  IC50: 17 µg/mL (≈ 44 µM)
[11]
  IC50: 20 µg/mL (≈ 51.7 µM)
  IC90: 39 µg/mL (≈ 101 µM)
[13]
  Selectivity index: 6.8
[14]
  Selectivity index: 4
